# From ChEMBL document CHEMBL5653630, “Activation of the p53-MDM4 regulatory axis defines the anti-tumour response to PRMT5 inhibition through its role in regulating cellular splicing” (Sci Rep, 2018)
# Calls of active or inactive are those of the source. The rule behind the calls is not given here.
# Legend:
# Z-138 [1] = assay: Induction of cell cycle arrest in human Z138 cells assessed as increase in 2n cell population measured upto 5000 nM measured for 3 days by propidium iodide staining based flow cytometric analysis; type: functional; conditions: time 3.0 day
# Z-138 [2] = assay: Induction of apoptosis in human Z138 cells assessed as early apoptotic cells incubated for 6 days by annexin-V/FITC propidium iodide staining based flow cytometry analysis; type: functional, cell-based; conditions: dose 200.0 nM, time 6.0 day
# Z-138 [3] = assay: Induction of cell cycle arrest in human Z138 cells assessed as increase in sub-2n cell population measured upto 1000 nM measured for 5 days by propidium iodide staining based flow cytometric analysis; type: functional; conditions: time 5.0 day
# JVM-2 = assay: Induction of apoptosis in human JVM-2 cells assessed as dead cells incubated for 6 days by annexin-V/FITC propidium iodide staining based flow cytometry analysis; type: functional, cell-based; conditions: dose <= 5000.0 nM, time 6.0 day
# MDA-MB-468 = assay: Induction of cell cycle arrest in human MDA-MB-468 cells assessed as increase in 4n cell population measured upto 5000 nM measured for 7 to 10 days by propidium iodide staining based flow cytometric analysis; type: functional; conditions: time 7-10 day
# ASPC1 = assay: Antiproliferative activity against human ASPC1 cells assessed as cell growth inhibition incubated for 10 days; type: functional; conditions: ASPC1, 240 h, time 10 day
# How it was run: (§1)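 Cells kept in RPMI-1640 with 10% FBS, 2 mM L-alanyl-L-glutamine and 1 mM Na pyruvate (or a special medium) at 37°C, 5% CO2. Compound added 24 h after seeding, 10 concentrations in 3.16-fold dilution, 0.1% DMSO final. Medium replaced and cells re-dosed at 168 h; 240 h incubation. Nuclei fixed, dye-stained and imaged. gIC50 = growth midway between untreated and time-zero cell counts, from a 4-parameter fit.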
# COLO 205 = assay: Antiproliferative activity against human COLO 205 cells assessed as cell growth inhibition incubated for 10 days; type: functional; conditions: COLO 205, 240 h, time 10 day; how it was run: as §1
# HOS = assay: Antiproliferative activity against human HOS cells assessed as cell growth inhibition incubated for 10 days; type: functional; conditions: 240 h, time 10 day
# How it was run: (§2)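 Outsourced panel run in 384-well plates. Cells were grown in RPMI-1640/10% FBS or a special medium at 37°C, 5% CO2. Compound was added 24 h after seeding as a 10-point, 3.16-fold series in 0.1% DMSO. Medium was refreshed and cells re-dosed at 168 h, with a time-zero plate kept. At 240 h cells were fixed, nuclei stained and imaged. gIC50 is growth midway between untreated and time zero, from a 4-parameter fit.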
# BJAB = assay: Antiproliferative activity against human BJAB cells assessed as cell growth inhibition incubated for 6 days by celltiter-glo assay; type: functional; conditions: 144 h, time 6 day
# BE(2)-C = assay: Antiproliferative activity against human BE2C cells assessed as cell growth inhibition incubated for 10 days; type: functional; conditions: 240 h, time 10 day; how it was run: as §1
# YAPC = assay: Antiproliferative activity against human YAPC cells assessed as cell growth inhibition incubated for 10 days; type: functional; conditions: 240 h, time 10 day
# [4] = biological target: Protein arginine N-methyltransferase 5 (Homo sapiens) (UniProt O14744); assay: Inhibition of PRMT5 in human Z138 cells assessed as full length MDM4 splicing at 200 to 1000 nM incubated for 3 days by RT-PCR analysis; type: cell-based; conditions: dose 200-1000 nM, time 3.0 day
# Sequence of Protein arginine N-methyltransferase 5 (Homo sapiens) (O14744 whole entry): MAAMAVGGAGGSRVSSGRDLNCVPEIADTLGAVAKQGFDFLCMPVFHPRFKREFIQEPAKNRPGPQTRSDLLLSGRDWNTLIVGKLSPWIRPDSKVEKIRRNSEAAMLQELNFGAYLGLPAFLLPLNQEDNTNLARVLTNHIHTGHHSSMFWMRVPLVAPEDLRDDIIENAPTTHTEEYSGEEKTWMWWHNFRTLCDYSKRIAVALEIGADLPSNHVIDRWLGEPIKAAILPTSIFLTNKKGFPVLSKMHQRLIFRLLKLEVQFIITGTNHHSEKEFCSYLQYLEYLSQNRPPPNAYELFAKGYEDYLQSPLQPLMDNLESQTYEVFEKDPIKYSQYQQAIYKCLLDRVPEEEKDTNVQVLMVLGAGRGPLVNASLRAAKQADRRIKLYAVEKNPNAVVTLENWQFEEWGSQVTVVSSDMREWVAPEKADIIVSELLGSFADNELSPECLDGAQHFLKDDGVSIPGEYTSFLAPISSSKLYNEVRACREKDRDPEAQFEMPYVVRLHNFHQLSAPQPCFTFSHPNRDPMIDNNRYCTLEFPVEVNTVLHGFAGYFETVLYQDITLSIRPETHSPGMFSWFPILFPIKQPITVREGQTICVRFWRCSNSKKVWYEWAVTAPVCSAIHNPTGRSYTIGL
# 639-V = assay: Antiproliferative activity against human 639-V cells assessed as cell growth inhibition incubated for 10 days; type: functional; conditions: 240 h, time 10 day; how it was run: as §1
# C-33-A = assay: Antiproliferative activity against human C-33-A cells assessed as cell growth inhibition incubated for 10 days; type: functional; conditions: 240 h, time 10 day; how it was run: as §1
# L-428 = assay: Antiproliferative activity against human L-428 cells assessed as cell growth inhibition incubated for 10 days; type: functional; conditions: L-428, 240 h, time 10 day
# PC-3 = assay: Antiproliferative activity against human PC-3 cells assessed as cell growth inhibition incubated for 10 days; type: functional; conditions: PC-3, 240 h, time 10 day
# A498 = assay: Antiproliferative activity against human A498 cells assessed as cell growth inhibition incubated for 10 days; type: functional; conditions: A498, 240 h, time 10 day; how it was run: as §1
# LS174T = assay: Antiproliferative activity against human LS174T cells assessed as cell growth inhibition incubated for 10 days; type: functional; conditions: 240 h, time 10 day
# [5] = Antiproliferative activity against human A7 cells assessed as cell growth inhibition incubated for 10 days; type: functional; conditions: A7, 240 h, time 10 day; how it was run: as §1
# HLE = assay: Antiproliferative activity against human HLE cells assessed as cell growth inhibition incubated for 10 days; type: functional; conditions: 240 h, time 10 day; how it was run: as §2
# SJSA-1 = assay: Antiproliferative activity against human SJSA-1 cells assessed as cell growth inhibition incubated for 10 days; type: functional; conditions: SJSA-1, 240 h, time 10 day
# Capan-2 = assay: Antiproliferative activity against human Capan-2 cells assessed as cell growth inhibition incubated for 10 days; type: functional; conditions: Capan-2, 240 h, time 10 day; how it was run: as §2
# [6] = biological target: Protein arginine N-methyltransferase 5 (Homo sapiens) (UniProt O14744); assay: Inhibition of PRMT5 in human Z138 cells assessed as effect on snRNP B1 level by measuring fold change by LC-MS/MS analysis relative to control; type: cell-based
# NCI-H69 = assay: Antiproliferative activity against human NCI-H69 cells assessed as cell growth inhibition incubated for 10 days; type: functional; conditions: NCI-H69, 240 h, time 10 day
# [7] = Antiproliferative activity against human SKO-007 cells assessed as cell growth inhibition incubated for 10 days; type: functional; conditions: SKO-007, 240 h, time 10 day
# SK-MEL-28 = assay: Antiproliferative activity against human SK-MEL-28 cells assessed as cell growth inhibition incubated for 10 days; type: functional; conditions: SK-MEL-28, 240 h, time 10 day
# HCT-116 = assay: Antiproliferative activity against human HCT-116 cells assessed as cell growth inhibition incubated for 10 days; type: functional; conditions: HCT-116, 240 h, time 10 day; how it was run: as §2
# NCI-H292 = assay: Antiproliferative activity against human NCI-H292 cells assessed as cell growth inhibition incubated for 10 days; type: functional; conditions: NCI-H292, 240 h, time 10 day
# DMS-114 = assay: Antiproliferative activity against human DMS-114 cells assessed as cell growth inhibition incubated for 10 days; type: functional; conditions: DMS-114, 240 h, time 10 day; how it was run: as §2
# [8] = Antiproliferative activity against human TE 381.T cells assessed as cell growth inhibition incubated for 10 days; type: functional; conditions: 240 h, time 10 day
# U-2940 = assay: Antiproliferative activity against human U-2940 cells assessed as reduction in cell viability; type: functional, cell-based
# MG-63 = assay: Antiproliferative activity against human MG-63 cells assessed as cell growth inhibition incubated for 10 days; type: functional; conditions: MG-63, 240 h, time 10 day
# BHT-101 = assay: Antiproliferative activity against human BHT-101 cells assessed as cell growth inhibition incubated for 10 days; type: functional; conditions: BHT-101, 240 h, time 10 day; how it was run: as §1
# LNCaP = assay: Antiproliferative activity against human LNCaP cells assessed as cell growth inhibition incubated for 10 days; type: functional; conditions: 240 h, time 10 day
# SK-UT-1 = assay: Antiproliferative activity against human SK-UT-1 cells assessed as cell growth inhibition incubated for 10 days; type: functional; conditions: SK-UT-1, 240 h, time 10 day
# U-266 = assay: Antiproliferative activity against human U266B1 cells assessed as cell growth inhibition incubated for 10 days; type: functional; conditions: U-266, 240 h, time 10 day
# HT-3 = assay: Antiproliferative activity against human HT-3 cells assessed as cell growth inhibition incubated for 10 days; type: functional; conditions: HT-3, 240 h, time 10 day; how it was run: as §2
structure (smiles),measurement,setting,value
CC(=O)N1CCC(Nc2cc(C(=O)NC[C@H](O)CN3CCc4ccccc4C3)ncn2)CC1 [PEMRAMETOSTAT],Activity,Z-138 [1],Active
same,Activity,Z-138 [2],Dose-Dependent Effect
same,Activity,Z-138 [3],Active
same,Activity,JVM-2,Dose-Dependent Effect
same,Activity,MDA-MB-468,Active
O=C(NC[C@H](O)CN1CCc2ccccc2C1)c1ccnc(NC2CCC2)c1,GI50,ASPC1,302 nM
same,GI50,COLO 205,10000 nM
same,GI50,HOS,223 nM
same,GI50,BJAB,3100 nM
same,GI50,BE(2)-C,803 nM
same,GI50,YAPC,168 nM
same,inhibition,[4],Active
same,GI50,639-V,342 nM
same,GI50,C-33-A,228 nM
same,GI50,L-428,330 nM
same,GI50,PC-3,873 nM
same,GI50,A498,50.7 nM
same,GI50,LS174T,170 nM
same,GI50,[5],36.7 nM
same,GI50,HLE,174 nM
same,GI50,SJSA-1,773 nM
same,GI50,Capan-2,69.7 nM
same,fold change (FC),[6],-16.8
same,GI50,NCI-H69,144 nM
same,GI50,[7],84.4 nM
same,GI50,SK-MEL-28,239 nM
same,GI50,HCT-116,166 nM
same,GI50,NCI-H292,166 nM
same,GI50,DMS-114,1010 nM
same,GI50,[8],147 nM
same,Activity,U-2940,Active
same,GI50,MG-63,96 nM
same,GI50,BHT-101,214 nM
same,GI50,LNCaP,2930 nM
same,GI50,SK-UT-1,42.1 nM
same,GI50,U-266,78.5 nM
same,GI50,HT-3,10000 nM
